An excerpt weighted towards active compounds, which were near 2.9% of everything screened.
MEKK2 mut-MEK5: signal of MEK5 binding to mutant human MEKK2 PB1 domain. actives 0.35% (n = 290,000). AID 1530. bead flow cytometry, Alexa488-MEK5 binding to MEKK2 mutant. percent response, % at 10 µM; in the data active = percent response above about 24%, passing the limit was not always enough
Dynein cargo inh: blocks dynein driven cargo transport along microtubules; actives 0.47% (n = 220,000); z-score, hits read low; 3617.4 mouse cells, GR-EGFP nuclear translocation imaging; test concentration mostly 20 µM; stimulated with dexamethasone, 1 µM; hits give low values;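 active = plate z-score of nuclear minus cytoplasmic receptor signal below a set negative limit, without overly bright fluorescence or cell loss, cut at about -3.5 in these data, passing the limit was not always enough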;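 also: z-score of nuclear minus cytoplasmic ring GR-EGFP intensity difference per well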
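Buffer or medium: tet-free, stripped-serum medium; reagent: dexamethasone at 1.0 µM final, 30 min; incubation: 48 h induction, 1 h compound, 30 min dex at 37 °C; measured by: formaldehyde fixation, Hoechst nuclear stain, 10x automated fluorescence imaging; read-out: nuclear-to-cytoplasmic GR-EGFP distribution per well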
MEKK2wt PB1 HTS: raises or lowers MEK5 binding to wildtype human MEKK2 PB1 domain; actives 1.1% (n = 290,000); Q9Y2U5; bead flow cytometry, Alexa488-MEK5 binding to MEKK2 WT; actives lie on both sides; binding response (% of control), % at 10 µM; in the data active = binding response below about 67% or above about 130%
ATG4B inh: ATG4B (human) cysteine protease inhibition; inhibition, % at 8.33 µM; Q9Y4P1; actives 0.51% (n = 340,000); ATG4B cleavage of LC3-PLA2, NBD-HPC fluorescence, 1 h; in the data active = inhibition above about 40%
Target sequence (Q9Y4P1 whole entry, looked up): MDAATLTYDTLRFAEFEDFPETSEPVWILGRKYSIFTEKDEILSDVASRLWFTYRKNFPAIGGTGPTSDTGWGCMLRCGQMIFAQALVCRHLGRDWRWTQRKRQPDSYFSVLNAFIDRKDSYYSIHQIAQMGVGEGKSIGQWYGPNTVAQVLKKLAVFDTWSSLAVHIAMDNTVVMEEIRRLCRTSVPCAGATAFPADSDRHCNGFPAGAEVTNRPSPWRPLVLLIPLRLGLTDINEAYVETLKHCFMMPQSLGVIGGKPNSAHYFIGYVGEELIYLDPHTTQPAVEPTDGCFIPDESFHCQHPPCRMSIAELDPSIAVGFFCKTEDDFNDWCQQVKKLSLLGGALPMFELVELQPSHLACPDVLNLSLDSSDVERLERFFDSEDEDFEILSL
B2AR ag: activates human beta-2 adrenergic receptor causing internalization; Am2.2-beta2AR cells, FAP receptor internalization, flow cytometry; actives 0.43% (n = 340,000); response, % (no concentration beside the values); P07550;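 active = response above a set limit, near 3 SD of response in nonfluorescent compounds, cut at about 42% in these data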
MEKK3 PB1 HTS: modulators (inhibitors or enhancers) of MEK5 binding to human MEKK3 PB1 domain; bead-based flow cytometry, Alexa488-MEK5 binding to MEKK3; actives lie on both sides; 0 = blocked by unlabeled MEK5, 100 = vehicle; binding response (% of control), % at 10 µM; actives 1.4% (n = 290,000); AID 1529;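 active = binding response more than 3 SD above or below the average of its plate-row segment, actives on both sides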;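 also: Alexa488 bead fluorescence after subtracting the streptavidin-only scavenger bead signal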
MEKK2wt confirm: raises or lowers MEK5 binding to wildtype human MEKK2, retest; bead flow cytometry, Alexa488-MEK5 binding to MEKK2 WT; actives lie on both sides; shares compounds with MEKK3 PB1 HTS; binding response (% of control), % at 10 µM; actives 2.4% (n = 5,900); AID 1892; in the data active = binding response below about 16% or above about 210%; inactive = in between
MEKK2mut-MEK5: signal of MEK5 binding to mutant human MEKK2, retest; AID 1893; shares compounds with MEKK3 PB1 HTS; actives 2% (n = 5,900); percent response, % at 10 µM; bead flow cytometry, Alexa488-MEK5 binding to MEKK2 mutant; in the data active = percent response mostly above about 71%, no sharp cut-off; inactive = mostly below about 38%;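 also: higher means compound restores mutant binding toward wildtype level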
MEKK3-MEK5 inh: confirmation of inhibitors of MEK5 binding to human MEKK3; shares compounds with MEKK3 PB1 HTS; bead flow cytometry, Alexa488-MEK5 binding to MEKK3; hits give low values; binding response (% of control), % at 10 µM; actives 1.8% (n = 5,900);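 active = binding response below 72% of control, or above a set upper limit, though filed actives all read lower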;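 also: 100% = DMSO only wells and 0% = binding blocked by excess unlabeled MEK5; lower values mean stronger disruption of MEK5 binding to MEKK3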
An asterisk follows results filed as active; nt = no result given; [ ] = remark or other dose.

SMILES	MEKK2 mut-MEK5	Dynein cargo inh	MEKK2wt PB1 HTS	ATG4B inh	B2AR ag	MEKK3 PB1 HTS	MEKK2wt confirm	MEKK2mut-MEK5	MEKK3-MEK5 inh
COc1ccc(-c2ccc(/C=C3/C(=N)N4C=CSC4=NC3=O)o2)c([N+](=O)[O-])c1	-1	-0.45	97	19	33	134*	95	-4	94
O=C(NCCCn1ccnc1)/C(=C/c1ccco1)NC(=O)c1ccco1	-11	0.15	70	-2	-6	66*[inhibitor]	101	2	105
CCCCP(=O)(c1ccccn1)c1ccccn1	nt	2.6	nt	1	4	nt	nt	nt	nt
N#C/C(=C/C1=C(N2CCOCC2)C(=C/c2cccc([N+](=O)[O-])c2)/CC1)C(=O)Nc1ccccc1F	nt	nt	nt	4	-32	nt	nt	nt	nt
O=C(CCn1c2c(c3ccccc31)CCCC2)NNC(=O)c1ccc([N+](=O)[O-])cc1	10	0.77	116	4	-6	98	nt	nt	nt
CCC1=NN(S(=O)(=O)c2ccc(C)cc2)C(O)(C(F)(F)F)C1 (stereo unspecified)	1	0.37	114	2	0	128*	102	-2	105
CC(C)(C)NC(=O)CC1C(=O)NCCN1Cc1c(F)cccc1Cl (stereo unspecified)	2	-0.64	107	2	1	106	nt	nt	nt
CC(=O)c1ccc(NC(=O)C(C)n2c3ccccc3c3nc(=O)cc(C)n32)cc1 (stereo unspecified)	-17	1.1	52	-4	-52	44*[inhibitor]	103	-3	103
COc1ccc(C)cc1Nc1n[n+](-c2ccccc2)c(-c2ccc(NC(C)=O)cc2)s1	10	nt	142*	-3	6	106	147	30	107
COc1ccc(C(=O)NCc2n[nH]c(=S)n2-c2ccccc2)cc1OC	-40	-0.75	-5.0*[inhibitor]	4	1	-1.0*[inhibitor]	110	11	107
O=c1cc(N2CCCCC2)c(-c2ccccc2)nn1Cc1ccccc1	-5	-0.16	96	5	0	103	nt	nt	nt
CN(C)CC(C)(C)CNC(=S)NCc1ccc2c(c1)OCO2	3	-0.33	104	7	6	128*	99	3	106
Cc1cc(C)c(S(=O)(=O)c2ccccc2C(=O)O)c(C)c1	6	-0.58	124	-1	6	126*	101	9	104
Cc1ccc2c(c1)C(=O)CC(c1ccccc1)S2 (stereo unspecified)	nt	nt	nt	18	-2	nt	nt	nt	nt
CCN1/C(=N\N)c2cccc3cccc1c23	-11	0.24	-8.0*	-8	-41	58*[inhibitor]	64	-11	77
CCCCN(C(=O)CCNC(=O)NC12CC3CC(CC(C3)C1)C2)c1c(N)n(CCC)c(=O)[nH]c1=O	nt	nt	nt	5	-7	nt	nt	nt	nt
Clc1cccc(N/N=C(\Cc2nc3ccccc3[nH]2)c2ccccc2)c1	5	0.4	138*	23	-5	138*	120	6	105
CC(C)C(=O)Nc1cccc(-c2csc(-c3ccccc3)n2)c1	0	-0.78	110	0	-25	139*	95	-1	103
O=C1C2CCCN2c2ccc(S(=O)(=O)N3CCOCC3)cc2N1Cc1ccccc1F (stereo unspecified)	5	-0.21	109	-11	-9	113	nt	nt	nt
Nc1nonc1C(=O)NCCNCc1c(OCc2ccccc2F)ccc2ccccc12	26*	-0.66	164*	2	26	111	146	19	106
COc1ccc(-n2c(=S)[nH]c3cc(C(=O)Nc4ccccc4OC)ccc3c2=O)cc1	-1	-0.24	103	nt	nt	132*	98	-1	97
COc1ccc(-n2ncc(N(C)n3cccc3)c(Cl)c2=O)cc1	15	-0.6	114	1	-5	110	nt	nt	nt
COc1ccc(/C=N/N=C2/NC(=O)C(CC(=O)O)S2)cc1OCc1ccccc1Cl (stereo unspecified)	0	0.14	109	8	-1	146*	106	13	109
COc1ccc(CN2CCC(N(CCc3ccccc3)Cc3ccccc3)CC2)c(OC)c1	52*	-0.99	161*	-6	20	90	152	25	110
CCCCc1n[nH]c(=S)n1Cc1ccc(C)cc1	-17	-0.46	65	-7	1	48*[inhibitor]	104	2	106
SMILES	MEKK2 mut-MEK5	Dynein cargo inh	MEKK2wt PB1 HTS	ATG4B inh	B2AR ag	MEKK3 PB1 HTS	MEKK2wt confirm	MEKK2mut-MEK5	MEKK3-MEK5 inh
O=c1c2c3c(sc2nc2n1CCCCC2)CCCCC3	2	-0.76	97	nt	-10	102	nt	nt	nt
O=C(NCC(c1ccco1)N1CCCC1)c1ccccc1Sc1ccc(C(F)(F)F)cc1[N+](=O)[O-] (stereo unspecified)	nt	nt	nt	1	-4	nt	nt	nt	nt
Cc1ccc(-n2c(SCC(=O)N3CC(=O)Nc4ccccc43)nc3ccccc3c2=O)cc1C	0	-0.5	99	5	0	136*	92	-6	97
COCCn1c(=O)c2ccccc2c2ccccc2c1=O	3	1.6	102	0	8	106	nt	nt	nt
CCC(c1nnnn1CCOC)N1CCN(Cc2ccccc2OC)CC1 (stereo unspecified)	25*	4.4	110	5	3	117	111	5	104
CCn1c(SCC(=O)Nc2nc(-c3ccc(C)cc3)cs2)nnc1-c1ccccc1	0	-0.38	95	0	-1	104	nt	nt	nt
Cc1cccn2c(=O)c(/C=C(\C#N)S(=O)(=O)c3ccccc3)c(N3CCN(c4ccccc4)CC3)nc12	-12	nt	90	5	5	95	nt	nt	nt
O=C(c1ccco1)N1CCN(C(=O)c2ccc(COc3ccc4c(c3)CCC4)o2)CC1	-9	-0.55	-4.0*[inhibitor]	-11	-5	0.0*[inhibitor]	98	-1	99

Source: PubChem BioAssay (several laboratories)
